In ChEMBL document CHEMBL4396876, “Antisulfatase, Osteogenic, and Anticancer Activities of Steroid Sulfatase Inhibitor EO-33 in Mice” (J Med Chem, 2019):

How the values were obtained:
[1] = Plasma concentration in Balb/c mouse at 30 mg/kg, po administered via gavage as single dose using MC/EtOH formulation measured at 1 hr by LC-MS/MS analysis; assay type: ADME, organism-based
How it was run: (§1)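 Female Balb/c mice, fasted 8 h with free water, given a single dose in 0.1 mL vehicle: EO-33 dissolved in EtOH, then aqueous 0.4% methylcellulose added to a final 8% EtOH. Sacrificed under isoflurane at 1, 3, 7, 12 and 24 h (2–3 mice/group). Cardiac blood collected into K-EDTA and plasma stored at −80 °C. LC-MS/MS on 100 µL plasma. AUC0-24h taken from the five time points.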

[2] = Plasma concentration in Balb/c mouse at 2 mg/kg, sc administered as single dose using MC/EtOH formulation measured after 3 hrs by LC-MS/MS analysis; assay type: ADME, organism-based; how it was run: as §1
[3] = Plasma concentration in Balb/c mouse at 30 mg/kg, po administered via gavage as single dose using MC/EtOH formulation measured after 3 hrs by LC-MS/MS analysis; assay type: ADME, organism-based; how it was run: as §1
[4] = Plasma concentration in Balb/c mouse at 30 mg/kg, po administered via gavage as single dose using SO/DMSO formulation measured after 7 hrs by LC-MS/MS analysis; assay type: ADME, organism-based
How it was run: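 Female Balb/c mice, fasted 8 h, given a single dose in 0.1 mL of PG or sunflower oil holding a final 8% DMSO. Sacrificed under isoflurane at 7 h (2–3 mice/group). Cardiac blood collected into K-EDTA and plasma analysed by LC-MS/MS.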

[5] = Plasma concentration in Balb/c mouse at 2 mg/kg, sc administered as single dose using MC/EtOH formulation measured after 12 hrs by LC-MS/MS analysis; assay type: ADME, organism-based; how it was run: as §1
[6] = Plasma concentration in Balb/c mouse at 10 mg/kg, sc administered as single dose using MC/EtOH formulation measured after 12 hrs by LC-MS/MS analysis; assay type: ADME, organism-based; how it was run: as §1
[7] = Plasma concentration in Balb/c mouse at 30 mg/kg, sc administered as single dose using MC/EtOH formulation measured after 12 hrs by LC-MS/MS analysis; assay type: ADME, organism-based; how it was run: as §1
[8] = Plasma concentration in Balb/c mouse at 30 mg/kg, po administered via gavage as single dose using MC/EtOH formulation measured after 12 hrs by LC-MS/MS analysis; assay type: ADME, organism-based; how it was run: as §1
[9] = Plasma concentration in Balb/c mouse at 10 mg/kg, sc administered as single dose using MC/EtOH formulation measured after 24 hrs by LC-MS/MS analysis; assay type: ADME, organism-based; how it was run: as §1
[10] = AUC (0 to 24 hrs) in Balb/c mouse at 30 mg/kg, po administered via gavage as single dose using MC/EtOH formulation by LC-MS/MS analysis; assay type: ADME, organism-based; parameters: time < 24 hr, dose 30 mg/kg, route oral; conditions: in vivo; how it was run: as §1
[11] = AUC (0 to 24 hrs) in Balb/c mouse assessed as (4-(((furan-2-ylmethyl)((5-methylthiophen-2-yl)methyl)amino)methyl)phenyl)(7-hydroxy-3,4-dihydroisoquinolin-2(1H)-yl)methanone level at 30 mg/kg, sc administered as single dose using MC/EtOH formulation by LC-MS/MS analysis; assay type: ADME, organism-based; parameters: time < 24 hr, dose 30 mg/kg, route subcutaneous; conditions: in vivo
[12] = AUC (0 to 24 hrs) in Balb/c mouse assessed as (4-(((furan-2-ylmethyl)((5-methylthiophen-2-yl)methyl)amino)methyl)phenyl)(7-hydroxy-3,4-dihydroisoquinolin-2(1H)-yl)methanone level at 30 mg/kg, po administered via gavage as single dose using MC/EtOH formulation by LC-MS/MS analysis; assay type: ADME, organism-based; parameters: dose 30 mg/kg, time < 24 hr, route oral; conditions: in vivo
[13] = tested on: Mus musculus; test: In vivo inhibition of STS in ovariectomized Balb/c mouse assessed as reduction in E1S-stimulated uterus weight at 30 mg/kg, sc administered twice daily starting from day 2 to day 10 using MC/EtOH formulation and E1S addition on day 5 to 10 measured on day 11 relative to control; assay type: functional
How it was run: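 Female Balb/c mice (15–20 g) ovariectomized under isoflurane, 5/group. Inhibitor given SC in 0.1 mL MC:EtOH (92:8) on days 2–10. E1S (2 µg/mouse, BID) or E1 (0.06 µg/mouse, ID) given SC on days 5–10. Vehicle controls included. Uterus dissected and weighed on day 11. Means ± SEM.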

[14] = tested on: Mus musculus; test: (§2) Ex vivo inhibition of STS in ovariectomized Balb/c mouse liver homogenates assessed as reduction in transformation of [3H]-E1S into [3H]-E1 at 15 mg/kg, sc administered twice daily starting from day 2 to day 10 using MC/EtOH formulation and E1S addition on day 5 to 10 measured on day 11 by liquid scintillation counting method relative to control; assay type: functional
How it was run: (§3)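 Livers collected on day 11 from the OVX Balb/c uterotrophic protocol and homogenized in cold pH 7.4 phosphate buffer with protease inhibitors. 2000 g supernatant, 100 or 500 µg protein, incubated with [3H]-E1S/E1S (final 1 µM) in PBS for 2 h at 37 °C. Xylene extraction, then scintillation counting of both phases. Result given as % E1 formed. Triplicate.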

[15] = tested on: Mus musculus; test: as §2, with “30” for “15”; assay type: functional; how it was run: as §3
[16] = tested on: Mus musculus; test: Osteogenic activity in ovariectomized-induced C57BL/6 mouse model of osteoporosis assessed as recovery of tibia weight at 30 mg/kg, sc administered 6 days per week for 70 days using MC/EtOH formulation relative to control; assay type: functional
How it was run: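 Female C57BL/6 mice (63–70 days) ovariectomized under isoflurane; sham controls kept. 8/group, dosed SC in 0.1 mL MC:EtOH (92:8) for 70 days. Tibias excised and weighed (mg/g body weight). Calcium measured by ICP-MS after calcination at 600 °C for 6 h and HNO3 microwave digestion; expressed as mg/g tibia.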

[17] = tested on: Mus musculus; test: Estrogenic activity in ovariectomized-induced C57BL/6 mouse model of osteoporosis assessed as stimulation of uterus weight at 30 mg/kg, sc administered 6 days per week for 70 days using MC/EtOH formulation measured post last dose by necropsy analysis; assay type: ADME, organism-based; conditions: in vivo
[18] = Hepatotoxicity in ovariectomized-induced C57BL/6 mouse model of osteoporosis assessed as effect on liver weight at 30 mg/kg, sc administered 6 days per week for 70 days using MC/EtOH formulation measured post last dose by necropsy analysis; assay type: toxicity, organism-based; conditions: in vivo
[19] = tested on: MCF7; test: Antitumor activity against human MCF7 cells xenografted in nu/nu Br athymic mouse assessed as effect on […]-stimulated tumor growth by measuring tumor size at 30 mg/kg, sc administered 6 days per week for […] using MC/EtOH formulation measured post-last dose (reference value: 171 %); assay type: functional
[20] = Toxicity in nu/nu Br athymic mouse xenografted with human […]-stimulated MCF7 cells assessed as effect on kidneys at 30 mg/kg, sc administered 6 days per week […] using MC/EtOH formulation measured 3 hrs post-last dose by necropsy analysis; assay type: organism-based; conditions: in vivo
How it was run: (§4)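 MCF-7 cells (grown in DME-F12 with 5% FBS and 1 nM estradiol) inoculated SC at 4.1 x 10^6 cells in 30% Matrigel into both flanks of bilaterally ovariectomized nude mice, three days after surgery; E2S 50 µg/mouse SC three times weekly. Test agent SC 6 days/week in 0.1 mL MC:EtOH (92:8) for 28 days; vehicle-only controls. Mice weighed and killed 3 h after last dose; livers removed.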

[21] = Toxicity in nu/nu Br athymic mouse xenografted with human […]-stimulated MCF7 cells assessed as effect on liver weight at 30 mg/kg, sc administered 6 days per week […] using MC/EtOH formulation measured 3 hrs post-last dose; assay type: organism-based; conditions: in vivo; how it was run: as §4

- concentration at 1 h [1]: 308 ng/mL
- concentration at 3 h [2]: 33 ng/mL
- concentration at 3 h [3]: 19 ng/mL
- concentration at 7 h [4]: 49 ng/mL
- concentration at 12 h [5]: 1 ng/mL
- concentration at 12 h [6]: 4 ng/mL
- concentration at 12 h [7]: 64 ng/mL
- concentration at 12 h [8]: 3 ng/mL
- concentration at 24 h [9]: 2 ng/mL
- AUC(0-t) at 24 h [10]: 878 ng·h/mL
- AUC [11]: 269 ng·h/mL
- AUC [12]: 10 ng·h/mL
SMILES: Cc1ccc(CN(Cc2ccc(C(=O)N3CCc4ccc(OS(N)(=O)=O)cc4C3)cc2)Cc2ccco2)s1
- inhibition in vivo at 30 mg/kg [13]: 69%
- inhibition in vivo at 15 mg/kg [14]: 71%
- inhibition in vivo at 30 mg/kg [15]: 81%
- Activity [16]: 100%
- Activity [17]: Non-Toxic
- Activity [18]: Non-Toxic
- Activity [19]: 72%
- Activity [20]: Non-Toxic
- Activity [21]: Non-Toxic
